Each structure is given as a SMILES string. Activity calls are given as the source filed them.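 Rule for the calls, unless noted: active = mean duplicate potentiation above the buffer control mean plus 5 SD of buffer wells; inactive = the rest.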

For 30 compounds, activation, potentiation and outcome results are on record in PubChem BioAssay.

The nature of assay [1]: thallium flux activation in parental CHO cells, counter-screen for KCNQ1 potentiator project (AID 493006;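 active = duplicate-averaged activation above buffer control mean plus 5 SD of those controls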). The conditions noted are these: parental CHO-K1 cells, FluxOR thallium flux, at 10 µM; stronger effect = higher value. In outline:
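Assay system: Untransfected host CHO-K1 cells with FluxOR thallium dye | Probe or stimulus: Potassium/thallium depolarization pulse | Schedule: Overnight 37 °C plating, 90 min RT dye, 20 min compound | Detection: Kinetic thallium-flux fluorescence | Read-out: Max-minus-min fluorescence over baseline, percent of buffer-to-R-L3 span | Benchmarks: Low control buffer, high control R-L3 activator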
(In general: The purpose of a counterscreen is to sort out artefacts and off-target activity.)

Assay [2] concerns the target Potassium voltage-gated channel subfamily KQT member 1 (Homo sapiens) (UniProt P51787). The experiment in a line: KCNQ1 potassium channel potentiators, confirmation, FluxOR thallium flux, CHO cells, duplicates (AID 493007;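 active = potentiation averaged over duplicate wells exceeding buffer-only control mean by more than 3 SD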;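 for outcome: cells depolarized by a potassium plus thallium sulfate stimulus after compound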). The conditions noted are these: KCNQ1 cell line, FluxOR thallium flux fluorescence, at 10 µM; stronger effect = higher value, % of reference activator effect, buffer zero. In a few lines:
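Material: KCNQ1-expressing CHO cell line; Incubation: FluxOR dye loading 90 min, compound exposure 20 min, room temperature; Detection: FluxOR Tl+ flux fluorescence, 10 s baseline plus 110 s recording; Read-out: percent activation between buffer and R-L3 responses; Control set: buffer-only wells as 0% and R-L3 activator as 100%; Replication: duplicate wells per compound.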

The target of assay [3] is Potassium voltage-gated channel subfamily KQT member 2 (Rattus norvegicus) (UniProt O88943). Put plainly: rat KCNQ2 channel potentiation, selectivity assay for KCNQ1 potentiator project, KCNQ2-CHO-K1 cells (AID 493009).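 Note: assay conditions were tuned for KCNQ1 rather than KCNQ2 modulators; signal is max minus min fluorescence divided by baseline after thallium stimulus.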 The conditions noted are these: FluxOR thallium flux fluorescence, at 10 µM; stronger effect = higher value, scaled: buffer 0, activator control 100.
The target in assay [4] is Potassium voltage-gated channel subfamily KQT member 1 (Homo sapiens) (UniProt P51787). The experiment in a line: KCNQ1 channel current potentiators, confirmation, orthogonal assay for KCNQ1 potentiator project, IonWorks patch clamp, KCNQ1-CHO cells (AID 493184;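 active = current rise at least 3 SD above the untreated control mean in each of two repeat wells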). The following applies: automated patch clamp current, at 10 µM; stronger effect = higher value. In a few lines:
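assay system = KCNQ1-expressing CHO cells | medium = external bath solution at pH 7.4 | probe or stimulus = 2,000 ms depolarization, -90 to +40 mV | compound dosing = 10 µM final, single point | measured by = automated voltage clamp, amphotericin B perforated patch | measure = percent current increase versus pre-compound level | replication = duplicates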

Potassium voltage-gated channel subfamily KQT member 1 (Homo sapiens), sequence (P51787 whole entry, looked up): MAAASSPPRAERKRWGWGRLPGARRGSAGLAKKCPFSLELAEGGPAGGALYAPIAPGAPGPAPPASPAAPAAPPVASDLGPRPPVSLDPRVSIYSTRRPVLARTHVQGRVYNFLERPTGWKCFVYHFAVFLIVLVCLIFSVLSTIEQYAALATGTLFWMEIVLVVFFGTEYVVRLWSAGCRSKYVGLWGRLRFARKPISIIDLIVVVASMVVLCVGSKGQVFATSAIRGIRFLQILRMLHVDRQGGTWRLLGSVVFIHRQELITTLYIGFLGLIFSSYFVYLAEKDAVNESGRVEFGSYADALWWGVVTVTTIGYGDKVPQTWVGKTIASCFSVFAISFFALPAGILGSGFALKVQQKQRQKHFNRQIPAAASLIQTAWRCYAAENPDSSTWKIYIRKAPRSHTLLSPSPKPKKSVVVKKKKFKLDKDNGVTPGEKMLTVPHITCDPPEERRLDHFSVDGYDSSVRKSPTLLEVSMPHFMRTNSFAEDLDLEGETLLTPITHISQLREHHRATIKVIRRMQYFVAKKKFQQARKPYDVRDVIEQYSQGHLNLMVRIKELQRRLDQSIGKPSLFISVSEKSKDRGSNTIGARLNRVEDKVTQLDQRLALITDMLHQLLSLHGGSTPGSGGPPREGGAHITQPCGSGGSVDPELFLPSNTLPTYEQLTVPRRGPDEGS
Potassium voltage-gated channel subfamily KQT member 2 (Rattus norvegicus), sequence (O88943 whole entry, looked up): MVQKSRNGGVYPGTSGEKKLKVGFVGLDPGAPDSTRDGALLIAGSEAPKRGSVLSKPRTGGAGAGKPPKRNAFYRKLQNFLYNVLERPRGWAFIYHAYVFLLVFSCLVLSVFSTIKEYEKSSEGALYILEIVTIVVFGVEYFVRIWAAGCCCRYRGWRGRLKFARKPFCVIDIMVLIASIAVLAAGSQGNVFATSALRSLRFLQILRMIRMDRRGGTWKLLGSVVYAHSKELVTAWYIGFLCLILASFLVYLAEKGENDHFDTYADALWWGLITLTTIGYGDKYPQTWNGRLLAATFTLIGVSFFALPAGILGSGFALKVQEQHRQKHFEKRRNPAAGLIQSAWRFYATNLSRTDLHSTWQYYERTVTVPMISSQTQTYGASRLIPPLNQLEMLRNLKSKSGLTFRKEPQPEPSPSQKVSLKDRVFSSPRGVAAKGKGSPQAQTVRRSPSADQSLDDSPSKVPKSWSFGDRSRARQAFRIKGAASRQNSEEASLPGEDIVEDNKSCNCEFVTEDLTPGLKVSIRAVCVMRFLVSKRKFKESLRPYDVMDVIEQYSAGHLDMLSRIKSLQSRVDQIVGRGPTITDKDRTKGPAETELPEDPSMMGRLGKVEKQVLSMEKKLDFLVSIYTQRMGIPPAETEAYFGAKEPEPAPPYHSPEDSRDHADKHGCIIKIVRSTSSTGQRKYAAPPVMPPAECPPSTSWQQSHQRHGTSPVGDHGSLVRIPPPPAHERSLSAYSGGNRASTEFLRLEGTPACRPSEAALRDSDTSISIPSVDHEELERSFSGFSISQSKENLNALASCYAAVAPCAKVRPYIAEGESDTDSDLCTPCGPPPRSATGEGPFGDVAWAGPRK

Regarding `CCOC(=O)c1c(-c2ccc(C)o2)csc1NC(=S)NC(=O)N(C)C`, in assay [1], the activation is 266% (active). Further, the potentiation in assay [2] is 171% (active); in assay [3], 314% (active). Moreover, the result in assay [4] was inactive.

Regarding `COC(=O)C1=NN(C(=O)c2ccc(Cl)cc2)C(O)(c2ccccc2)C1` (stereo not given), in assay [1], the activation was 426% (active). The potentiation in assay [2] was 150% (active); in assay [3], 392% (active). Besides, the outcome in assay [4] was inactive.

For the compound `Cc1ccccc1-c1nc(-c2ccccn2)no1`, the outcome in assay [1], in assay [2], in assay [3] and in assay [4] was inactive.

`CC(=O)c1ccc(OCc2cc(C(=O)N3CC[C@@H]4CCCC[C@H]4C3)no2)cc1`: the activation in assay [1] was 144% (active). Besides, the figures for the potentiation in assay [2] and in assay [3] were 49% (active) and 160% (active), respectively. In addition, the result in assay [4] was inactive.

Consider `O=c1c(-c2ccc(Cl)cc2)[n+]([O-])c2ccccc2n1O`, for which the activation in assay [1] was 190% (active). In addition, the result in assay [2] and in assay [4] was inactive. Moreover, in assay [3], the potentiation was 184% (active).

For the compound `O=C(NC(=S)Nc1ccc(N2CCCCC2)cc1)c1ccco1`, the activation in assay [1] was 214% (active). Also, the figures for the potentiation in assay [2] and in assay [3] were 180% (active) and 228% (active), respectively. Moreover, in assay [4], the result was inactive.

Turning to `CSc1ccc(NC(=O)CC(C)=O)cc1`, the result in assay [1], in assay [2], in assay [3] and in assay [4] was inactive.

Consider `C=CCC(=O)N1CCC(n2nccc2NC(=O)CCOc2ccccc2)CC1`, for which the result in assay [1], in assay [2], in assay [3] and in assay [4] was inactive.

Take `Cc1cccc(-n2c(=S)[nH]c3sc4c(c3c2=O)CCc2ccccc2-4)c1`: in assay [1], the activation was 240% (active). For the same compound, the potentiation was 149% (active) in assay [2] and 330% (active) in assay [3]. In addition, the result in assay [4] was inactive.

With `O=C(NC(=S)NCCC1=CCCCC1)c1ccc(Br)o1`, the activation in assay [1] was 212% (active). Moreover, the potentiation in assay [2] is 304% (active); in assay [3] it was 371% (active). Besides, the result in assay [4] was inactive.

Consider `Cc1ccc(S(=O)(=O)NN2C(=O)/C(=C/c3cccs3)SC2=S)cc1`, for which the activation in assay [1] is 163% (active). The potentiation in assay [2] was 22.5% (active); in assay [3] it was 159% (active). Besides, the result in assay [4] was inactive.

Take `OC1(c2ccc(Br)cc2)CCNCC1`: the result in assay [1], in assay [2], in assay [3] and in assay [4] was inactive.

Turning to `COc1ccc(NC(=S)NC(=O)c2csnn2)cc1`, the activation in assay [1] was 213% (active). For the same compound, the potentiation is 71% (active) in assay [2] and 282% (active) in assay [3]. The result in assay [4] was inactive.

Take `O=C(c1ccc(-c2ccccc2)cc1)N1CCCC1`: in assay [1], the activation was 188% (active). The figures for the potentiation in assay [2] and in assay [3] were 217% (active) and 233% (active), respectively. Further, the outcome in assay [4] was inactive.

On to `O=C(CCC(=O)N1CCOc2ccc(Cl)cc21)NCCN1CCOCC1`, for which the outcome in assay [1], in assay [2], in assay [3] and in assay [4] was inactive.

As for `COc1cccc(OC)c1OCCOCCN1CCN(C)CC1`, the outcome in assay [1], in assay [2], in assay [3] and in assay [4] was inactive.

As to `CCCOC(=S)NC(=O)c1sc2ccccc2c1Cl`, the activation in assay [1] was 294% (active). Moreover, the values for the potentiation in assay [2] and in assay [3] were 106% (active) and 274% (active), respectively. In assay [4], the result was inactive.

Take `COc1ccc(N2CCN(C(=O)COC(=O)/C=C/c3ccc(OC(F)F)cc3)CC2)cc1`: the activation in assay [1] was 178% (active). For the same compound, the potentiation is 64.5% (active) in assay [2] and 228% (active) in assay [3]. In addition, the outcome in assay [4] was inactive.

Regarding `CCc1cccc(C)c1NC(=O)c1ccc2nc(N3CCOCC3)sc2c1`, the result in assay [1], in assay [2], in assay [3] and in assay [4] was inactive.

Turning to `Cc1cc(C(c2cc(C)c(N)c(C)c2)c2ccco2)cc(C)c1N`, the activation in assay [1] was 189% (active). Besides, the potentiation in assay [2] was 138% (active); in assay [3], 224% (active). Further, in assay [4], the outcome was inactive.

In the case of `O=C(NC(=S)Nc1ccccc1)c1cc(-c2ccccc2)nc2ccccc12`, in assay [1], the activation was 158% (active). Moreover, the potentiation is 75% (active) in assay [2] and 194% (active) in assay [3]. Further, the outcome in assay [4] was inactive.

As to `COc1ccccc1NC(=O)C(=O)NNC(=O)COc1ccc2ccccc2c1`, the activation in assay [1] is 442% (active). The results for the potentiation in assay [2] and in assay [3] were 174% (active) and 555% (active), respectively. The result in assay [4] was inactive.

Consider `CC(CCc1ccccc1)NC(=O)c1ccccc1C(=O)O` (stereo not given), for which the outcome in assay [1], in assay [2], in assay [3] and in assay [4] was inactive.

For `Cc1cc(C(=O)NN)n[nH]1`, the result in assay [1], in assay [2], in assay [3] and in assay [4] was inactive.

For `Cc1ccc(-c2c(C(=O)O)c3ccccc3[nH]c2=O)cc1`, the outcome in assay [1], in assay [2], in assay [3] and in assay [4] was inactive.

Consider `O=C(/C=C/c1ccco1)Nc1scc(-c2ccccc2)c1C(=O)O`, for which the outcome in assay [1], in assay [2], in assay [3] and in assay [4] was inactive.

As for `O=C(c1cc(COc2ccc3ncccc3c2)on1)N1CCCC(O)C1` (stereo not given), the result in assay [1], in assay [2], in assay [3] and in assay [4] was inactive.

With `COc1ccc(N2CCN(CC(=O)Nc3nc(C)cs3)CC2)cc1`, the result in assay [1], in assay [2], in assay [3] and in assay [4] was inactive.

For `Cc1cccc(NC(=S)N/N=C(\c2ccccc2)C(C)C)c1`, the result in assay [1] and in assay [4] was inactive. In addition, the figures for the potentiation in assay [2] and in assay [3] were 32% (active) and 152% (active), respectively.

`CCOc1ccccc1NC(=O)CCC(=O)Nc1ccccc1OCC`: the result in assay [1], in assay [2], in assay [3] and in assay [4] was inactive.
